These results are taken from PMC4229637 (British Journal of Cancer, 2014).

Like-named read-outs stand apart in the source and are kept apart here.

The nature of data set [1]: Ridaforolimus concentration in whole blood. Type of data set: in vivo, human. The settings on record: cycle 1 day 8; Dalotuzumab (10 mg kg^–1 QW)+ridaforolimus (20 mg QD × 5); N=4; some samples up to 2.5 h post dose.
The test system of data set [2] is patients. The settings on record: cited from earlier work; for main toxicities: single agent phase I.
A short description of data set [3]: MK-0752 plasma concentration. Type of data set: in vivo, human. The gist of the method:
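Test compound was given orally at 1800 mg once weekly with IV anti-IGF-1R antibody once weekly, in 28-day cycles. Pre-dose plasma was taken weekly during cycle 1 and on day 1 of subsequent cycles. Plasma levels were quantified by validated HPLC-MS/MS.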

The nature of data set [4]: Dalotuzumab concentration in serum. Format: in vivo, human. The settings on record: for Serum dalotuzumab, Median / Serum dalotuzumab, Range: cycle 1 day 8.
In data set [5] the test system is AKT1. The settings on record: read-out: IC50 AKT1; ref Yap et al, 2011; cited from earlier work.
The subject of data set [6] is AKT3. The settings on record: read-out: IC50 AKT3; ref Yap et al, 2011; cited from earlier work.
Data set [7] in a line: MK-2206 plasma concentration. Type of data set: in vivo, human. The settings on record: for Plasma MK-2206, Median / Plasma MK-2206, Range: cycle 1 day 8.
For data set [8] the following is noted: ref Biondo et al, 2011, Yap et al; cited from earlier work.
The test system of data set [9] is AKT2. The settings on record: read-out: IC50 AKT2; ref Yap et al, 2011; cited from earlier work.
Where [10] appears, read: cycle 1 day 8, Dalotuzumab (7.5 mg kg^–1 QW)+MK-0752 (1800 mg QW), N=3.
The mark [11] stands for this setting: phase I clinical trial of single-agent dalotuzumab, ref Atzori et al, 2011.
[12] abbreviates: Dalotuzumab (7.5 mg kg^–1 QW)+MK-0752 (1800 mg QW), N=4.
The mark [13] stands for this setting: Dalotuzumab (10 mg kg^–1 QW)+MK-0752 (1800 mg QW), N=11.
Where [14] appears, read: Dalotuzumab (10 mg kg^–1 QW)+MK-2206 (90 mg QW), N=3.
The mark [15] stands for this setting: Dalotuzumab (10 mg kg^–1 QW)+MK-2206 (135 mg QW), N=8.
[16] abbreviates: Dalotuzumab (10 mg kg^–1 QW)+MK-2206 (150 mg QW), N=10.
[17] abbreviates: Dalotuzumab (10 mg kg^–1 QW)+MK-2206 (200 mg QW), N=3.
Where [18] appears, read: Dalotuzumab (10 mg kg^–1 QW)+ridaforolimus (20 mg QD × 5), N=2.

Take `CO[C@H]1C[C@@H]2CC[C@@H](C)[C@@](O)(O2)C(=O)C(=O)N2CCCC[C@H]2C(=O)O[C@H]([C@H](C)C[C@@H]2CC[C@@H](OP(C)(C)=O)[C@H](OC)C2)CC(=O)[C@H](C)/C=C(\C)[C@@H](O)[C@@H](OC)C(=O)[C@H](C)C[C@H](C)/C=C/C=C/C=C/1C` [Ridaforolimus]: in data set [1], the “Whole blood ridaforolimus, Median” value was 86.7 ng ml^–1 and the “Whole blood ridaforolimus, Range” value is on record as 3.12–184 ng ml^–1. Also, in data set [2] (IV, 5 days every 2 weeks, ref Mita et al, 2008), the RP2D is listed as 12.5 mg daily. For the same molecule, the Main adverse events entry in data set [2] (single agent phase I trials, ref Mita et al, 2013, Mita et al, 2008) is “mucositis, fatigue, rash, nausea, diarrhoea, myelosuppression, and dyslipidaemia”.

For `O=C(O)CC[C@H]1CC[C@@](c2cc(F)ccc2F)(S(=O)(=O)c2ccc(Cl)cc2)CC1` [MK-0752], the main toxicities result in [2] (ref Krop et al, 2012) is “fatigue, nausea, and diarrhoea”. The “Plasma MK-0752, Median” value in data set [3] (setting [10]) was found to be 8.06 μmol l^–1; in data set [3] (cycle 1 day 8, Dalotuzumab (10 mg kg^–1 QW)+MK-0752 (1800 mg QW), N=11), 1.63 μmol l^–1. The “Plasma MK-0752, Range” value in data set [3] (setting [10]) is 1.49–11.6 μmol l^–1. Moreover, the “plasma trough levels, patients receiving 7.5 mg kg^–1 vs 10 mg kg^–1 dalotuzumab” value in data set [3] (weekly dosing with 1800 mg MK-0752) was “comparable”.

Consider “Dalotuzumab: humanised IgG1 monoclonal antibody that binds IGF-1R”, for which the “Maximum tolerated dose (MTD)” value in [2] (setting [11]) was “not reached”. For the same molecule, in [2] (setting [11]), the “most common adverse events” value was “fatigue, hyperglycaemia, and back pain”. In addition, the “recommended phase II dose (RP2D)” value in data set [2] (setting [11]) is reported as 10 mg kg^–1 per week. In addition, the “Serum dalotuzumab, Median” value in [4] (setting [12]) is listed as 39.3 μg ml^–1; in [4] (setting [13]) it was 41.7 μg ml^–1; in data set [4] (setting [14]), 33.8 μg ml^–1; in [4] (setting [15]) it was 52.2 μg ml^–1; in data set [4] (setting [16]) it was 63.5 μg ml^–1; in [4] (setting [17]), 52.3 μg ml^–1. Further, the “Serum dalotuzumab, Median” value in data set [4] (setting [18]) is recorded as 49.6 μg ml^–1. Also, the “Serum dalotuzumab, Range” value was 16.7–91.7 μg ml^–1 in data set [4] (setting [12]); 5.69–97.9 μg ml^–1 in data set [4] (setting [13]); 29.3–56.6 μg ml^–1 in data set [4] (setting [14]); 45.2–102 μg ml^–1 in [4] (setting [15]); 43.7–86.4 μg ml^–1 in data set [4] (setting [16]); 45.4–92.3 μg ml^–1 in [4] (setting [17]). The “Serum dalotuzumab, Range” value in data set [4] (setting [18]) is 32.5–66.7 μg ml^–1. Besides, the “Trough concentrations (Ctrough) after the first administration” value in [4] (dalotuzumab 7.5 and 10 mg kg^–1, generally exceeded the target threshold level) is more than 25 μg ml^–1.

The term IC50 denotes the midpoint of a concentration-inhibition curve. As usually defined, the half-life is how long it takes for the measured level to halve. As to `NC1(c2ccc(-c3nc4ccn5c(=O)[nH]nc5c4cc3-c3ccccc3)cc2)CCC1` [MK-2206], the figures for the IC50 in data set [5], in [6] and in [9] were […], 65 nM and 12 nM, respectively. Moreover, the main toxicities entry in [2] (ref Biondo et al, 2011, Yap et al) is “rash, nausea, vomiting, diarrhoea, and hyperglycaemia”. In addition, the RP2D in data set [2] (single agent, weekly, ref Biondo et al, 2011) is 135 to 200 mg. The “dose proportional increase of Ctrough levels” value in data set [7] (MK-2206 90, 135, 150, and 200 mg QW) is “not discernible”. Further, the “Plasma MK-2206, Median” value in data set [7] (setting [14]) was 12.9 nmol l^–1; in data set [7] (setting [15]), 29.1 nmol l^–1; in data set [7] (setting [16]), 9.08 nmol l^–1; in [7] (setting [17]), 37.6 nmol l^–1. The “Plasma MK-2206, Range” value in data set [7] (setting [14]) is listed as 10.3–20.4 nmol l^–1; in data set [7] (setting [15]) it was 0.687–41.1 nmol l^–1; in data set [7] (setting [16]), 0.736–26.7 nmol l^–1; in [7] (setting [17]), 20.3–50.9 nmol l^–1. The half-life in data set [8] is 40 to 100 h.
